High-throughput results from PubChem.
In the library only some 4.1% were active in any assay of this set; here they are far more common.
NF-kB neuron act: NF-kB expression increase, human neuronal cells; NF-kB reporter expression; hits give high values; fold change at 12.5 µM; hit rate 1.6% among 190,000; AID 1239; in the data active means fold change above about 3.3
APP 5'UTR act: APP 5'UTR luciferase reporter activation; SH-SY5Y APP 5'UTR luciferase reporter, luminescence; zero percent = DMSO vehicle wells; activation, % at 2 µM; hit rate 1% among 190,000;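 active means activation above a set limit, based on mean plus 3 SD of controls, cut at about 140% in these data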
FLuc inhib CS: counter-screen for luciferase assay inhibitors: firefly luciferase inhibition | hit rate 1.5% among 200,000 | AID 1006 | ATPLite firefly luciferase biochemical luminescence, 10 min | inhibition, % at 10 µM;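 active means inhibition above about 50% when tested at 10 µM, limit read from the data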
Target sequence (P08659 whole entry, looked up): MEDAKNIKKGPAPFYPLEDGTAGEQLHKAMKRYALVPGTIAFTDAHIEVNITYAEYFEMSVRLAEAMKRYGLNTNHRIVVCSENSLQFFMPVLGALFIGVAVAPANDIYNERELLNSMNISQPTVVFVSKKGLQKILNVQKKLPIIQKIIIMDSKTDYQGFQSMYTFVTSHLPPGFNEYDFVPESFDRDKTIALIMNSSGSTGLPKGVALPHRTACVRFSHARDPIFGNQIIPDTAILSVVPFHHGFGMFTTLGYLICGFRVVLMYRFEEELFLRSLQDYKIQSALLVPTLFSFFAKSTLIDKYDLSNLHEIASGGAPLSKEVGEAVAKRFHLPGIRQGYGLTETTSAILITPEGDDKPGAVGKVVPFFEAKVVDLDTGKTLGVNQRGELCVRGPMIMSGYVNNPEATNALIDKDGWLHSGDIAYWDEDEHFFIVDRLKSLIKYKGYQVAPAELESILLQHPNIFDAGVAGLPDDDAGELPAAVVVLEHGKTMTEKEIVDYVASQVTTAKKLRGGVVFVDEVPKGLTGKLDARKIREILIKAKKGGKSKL
FLuc act counter: firefly luciferase counter-screen for stimulation assays; 200,000 tested, under 10 active; ATPlite luciferase biochemical, luminescence, 10 min; 0 = ATP-free wells, 1 = DMSO control; activation factor at 10 µM;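 active means luciferase activation factor, scaled between plate controls, of at least 2 with compound at 10 µM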
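System: cell-free luciferase reagent; medium: PBS as buffer for the ATP substrate; doses: test compounds dosed from 2 mM stocks in 100% DMSO; incubation: 10 min, room temperature; measured by: luminescence from luciferase reaction; read-out: luciferase activation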
STAT1 act: STAT1 signaling activation | activation (% of control), % at 5.5 µM | hit rate 2.6% among 200,000 | AID 932 | NIH 3T3 STAT1-luciferase reporter, IFN-gamma, luminescence; 100% = IFN-gamma alone, no compound;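 active means activation above the screen-wide mean activation plus 3 SD, cut at about 130% in these data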
Of the large screens only hits and unclear results are named; the others gave an inactive call.

O=C(NCCSc1ccccn1)c1ccc(Cl)cc1Cl	NF-kB neuron act 4.5
Cc1ccc(-c2noc(CCC(=O)NCC3CCCO3)n2)cc1 (stereo unspecified)	none
COC(=O)CN1C(=O)S/C(=C/c2cc(C)n(C)c2C)C1=O	STAT1 act 130
COc1cc(/C=C/C(=O)NCC(=O)N2CCC(N(C)CCN3CCOCC3)CC2)ccc1OC(C)C	none
COc1ccc(C(=O)Nc2nc3ccc(S(C)(=O)=O)cc3s2)cc1OC	none
CCCn1c(SCC(=O)c2ccc3c(c2)OCCO3)nnc1-c1ccco1	none
CC(C)[C@H](NS(=O)(=O)c1cccc(Cl)c1)C(=O)OCC(=O)N1CCN(c2ccccc2)CC1	none
CCCC(=O)Nc1ccc(NC(=O)c2ccccc2OC)cn1	none
CC(=Nc1cccc(O)c1)c1sc2ccccc2c1O	NF-kB neuron act 10, APP 5'UTR act 161, FLuc inhib CS 53
COCCCN1C(=O)c2ccccc2C1C(=O)NC1CCCCCC1 (stereo unspecified)	none
CN1CCN(c2nc(-c3cc4ccccc4o3)cs2)CC1	STAT1 act 129
Cc1cccc(NC(=O)c2ccc3c(Cl)c4c(nc3c2)CCCC4)n1	APP 5'UTR act 160, FLuc inhib CS 81, STAT1 act 145
Brc1ccccc1-c1nnc(SCc2nc3ccccc3s2)o1	STAT1 act 135.6
Cc1nc2sc(C(c3ccc(F)cc3)N3CCOCC3)c(O)n2n1 (stereo unspecified)	none
CCCc1cc(C(=O)Nc2ccc(F)cc2F)no1	STAT1 act 130
COc1ccc(OC)c2[nH]c(=O)c(CCNC(=O)CC(C)C)cc12	none
Cc1occc1C(=O)N/N=C/c1c[nH]c2ccccc12	APP 5'UTR act 143, STAT1 act 132
CN(C)C(=O)c1c(NC(=O)c2ccco2)sc2c1CCCCC2	none
O=C(c1ccccc1)c1nn(-c2cccc(Cl)c2)c2nc(-c3ccccc3)cc(=O)n12	none
CCOc1ccc(NC(=O)c2cnsn2)cc1	NF-kB neuron act 3.5, APP 5'UTR act 153, FLuc inhib CS 61
COc1ccc(OCC(=O)Nc2cccc(-c3nc4ccccc4[nH]3)c2)cc1	none
COc1ccc(N=C2S/C(=C\c3cc(C)n(C)c3C)C(=O)N2CC(C)C)cc1	none
CC(=O)c1ccc(N=Nc2ccc(C)cc2)cc1	NF-kB neuron act 4.8, APP 5'UTR act 283, FLuc inhib CS 52
c1ccc2c(C3=NNC(=NC4CCCCC4)SC3)c[nH]c2c1	none
N=C1C(c2ccccc2)=C(O)C2CCc3ccccc3N12 (stereo unspecified)	none
CCOC(=O)N1CCC(=NNC(=O)c2cc3ccccc3cc2O)CC1	none
CC(C)CCn1cnc2c(sc3nc4c(cc32)CSC(C)(C)C4)c1=O	APP 5'UTR act 231
Cc1ccc(NC(=O)N2CCc3ccccc3C2)cc1	NF-kB neuron act 3.5, STAT1 act 148
O=C(Nc1ncccc1Cl)c1ccc2c(c1)OCCO2	STAT1 act 138
COc1ccccc1N1CCN(CCCNC(=O)Nc2ccccc2C)CC1	none
Cc1ccccc1-c1cc2c(nn1)-c1ccccc1C2=O	FLuc inhib CS 77
O=C(/C=C/Nc1ccccc1F)c1cccs1	NF-kB neuron act 7.2, APP 5'UTR act 175, FLuc inhib CS 95
COc1cc(N=CC2=C(O)c3ccccc3C2=O)cc(OC)c1	STAT1 act 148
COc1cccc(Nc2nc(-c3ccc(O)cc3)cs2)c1	NF-kB neuron act 3.9
CCOC(=O)c1ccc(NC(=O)c2ccccc2[N+](=O)[O-])cc1	none
CC(C)CNC(=O)COc1ccc2c3c(c(=O)oc2c1)CCC3	none
N/C(=N\OC(=O)c1ccc([N+](=O)[O-])cc1)c1cccnc1	FLuc inhib CS 94.2
C=CCN=Cc1c(C)[nH]n(-c2ccccc2)c1=O	NF-kB neuron act 10.8
CN1C(=S)SC(/[N+]([O-])=C\c2ccc(Cl)cc2)C1(C)C (stereo unspecified)	none
Cc1cc(/C=C2\SC(N)=NC2=O)c(C)n1-c1ccccc1	FLuc inhib CS 83 (no result: APP 5'UTR act)
CN(C)C(=S)c1ccc(N(C)C)cc1	none
CN(C)c1ccc(N=Nc2ccccc2C(=O)OCC(=O)N2CCCCCC2)cc1	FLuc inhib CS 72
CC(=O)N(C)c1ccc(NC(=S)Nc2ccc(C(C)C)cc2)cc1	none
COc1ccc(C(=O)NCC2OCCc3ccccc32)cc1 (stereo unspecified)	none
Cc1cc(N/N=C/c2cccc(Br)c2)nc2ccccc12	NF-kB neuron act 4.21
CC(=O)c1ccc(OC(=O)C2c3ccccc3Oc3ccccc32)cc1	none
CCOC(=O)c1cc2c(s1)-c1ccccc1CC2	STAT1 act 131.2
CCN(Cc1ccccc1)C(=O)Cn1cnc2c1c(=O)n(C)c(=O)n2C	none
Cc1cc(CNC(=O)Cn2nc(C)c([N+](=O)[O-])c2C)c2ccccc2n1	none
CCOc1cc(/C=C/c2cc(C(=O)O)c3ccccc3n2)ccc1OC	FLuc inhib CS 86
O=C1NN(c2ccccc2)C(=O)/C1=C/c1cccs1	none
COc1ccc(OC)c(-c2nnc(NC(=O)C(C)Sc3nncn3C)s2)c1 (stereo unspecified)	none
CC(C)CN(C)Cc1c(C(=O)N2CCc3ccccc3C2)nc2ccc(Cl)cn12	NF-kB neuron act 5.1
O=C(c1ccco1)N1CCN(C(=O)c2ccc(COc3ccc4c(c3)CCC4)o2)CC1	STAT1 act 132.4
Cc1cc(C)nc(N/N=C/c2ccc3c(c2)OCCO3)n1	none
Cn1c(=O)c2c(nc(NCc3cccnc3)n2Cc2ccc(Cl)cc2)n(C)c1=O	none
Cc1ccc2c(CC(=O)N3CCc4ccccc43)coc2c1	STAT1 act 138
COC(=O)N/N=C/c1c[nH]c2ccccc12	none
COCc1cc(C)nc2sc(C(=O)Nc3nccs3)c(N)c12	STAT1 act 132
CCN(c1ccccc1)S(=O)(=O)c1ccc(Cl)c(C(=O)OCC(=O)NC(=O)C(C)C)c1	none
Cn1cccc1/C=C1\CCc2ccccc2C1=O	NF-kB neuron act 5.87, APP 5'UTR act 166.6, FLuc inhib CS 69.9
c1cncc(-c2nnc(-c3cccs3)o2)c1	none
N#Cc1c(/N=C/c2cccs2)sc2c1CCC2	FLuc inhib CS 62, STAT1 act 140
CC(=O)c1ccc2c(c1)Cc1cc(C(C)=O)ccc1-2	STAT1 act 146
Fc1cccc2sc(Nc3nnc(-c4ccccc4)o3)nc12	FLuc inhib CS 77
CC(C)COC(=O)Nc1nnc(Cc2ccccc2)s1	STAT1 act 133
COc1cccc(/C=N/NC(=S)Nc2cccc(C(=O)O)c2)c1O	FLuc inhib CS 62
COc1ccccc1N1C(=O)C(Cl)=C(Nc2ccccc2O)C1=O	none
CC(C)c1nnc(NC(=O)c2cccs2)s1	STAT1 act 129 (no result: APP 5'UTR act)
COC(=O)Cc1ccc(NC(=S)N2CCN(C)CC2)cc1	FLuc inhib CS 56
Cc1ccc(CN2CCN(CC(=O)NC(C)CCc3ccccc3)C2=O)cc1 (stereo unspecified)	none
